XiGFP reactiv: activators of X-chromosome reactivation in mouse fibroblasts | AID 743238 | activation, % at 7.58 µM | actives 0.055% (n = 360,000) | XiGFP mouse fibroblasts, % GFP-positive cells imaging, 3 d; cells co-treated with 5-aza-dC sensitizer; scaled so ellipticine positive control = 100%;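 active means mean normalized replicate activation at least 10% and every replicate at or above 10%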;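 further: 0% = median of on-plate neutral control wells and 100% = ellipticine 6 µM median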
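Material: SV40-immortalized XiGFP fibroblast cells, line 68-5-11 | Buffer or medium: DMEM containing 5-aza-dC | Dosing: One concentration, pinned | Times: 3 d treatment, 15 min room-temperature fixation | Controls: Ellipticine 6 µM positive control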
MITF act: MITF TRPM1 promoter activation in melanoma cells | SK-MEL-5 TRPM1-promoter luciferase, 24 h; % of positive control, neutral wells = 0 | activation, % at 12.5 µM | actives 0.75% (n = 300,000);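 active means mean activation of at least 80% with every replicate also reaching 80%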;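 further: 0% = neutral control wells and 100% = parthenolide positive control wells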
Casp6 inh: inhibitors of human caspase-6. P55212. purified caspase-6, Z-VEID-R110 cleavage fluorescence. inhibition, % at 12.5 µM. actives 0.53% (n = 350,000);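 active means mean inhibition across replicates at least about 35%, with every replicate also reaching that limit, limit read from the data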;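 further: 0% = median of neutral control wells and 100% = no fluorescence left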
Target sequence (P55212 24-179 limits assumed): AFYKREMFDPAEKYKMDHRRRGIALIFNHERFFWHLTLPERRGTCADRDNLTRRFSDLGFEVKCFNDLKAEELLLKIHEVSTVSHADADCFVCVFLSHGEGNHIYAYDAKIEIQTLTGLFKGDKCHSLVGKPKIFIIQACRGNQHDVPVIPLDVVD
Target sequence (P55212 194-293 limits assumed): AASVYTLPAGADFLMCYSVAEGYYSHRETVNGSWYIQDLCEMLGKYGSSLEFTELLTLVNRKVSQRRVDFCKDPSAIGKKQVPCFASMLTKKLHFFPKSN
esBAF inh: blocks esBAF chromatin remodeling in mouse ES cells | Bmi1-luciferase knock-in reporter, 24 h; 100% = twice the neutral-well signal | reporter increase, % at 12.5 µM | actives 2% (n = 350,000) | AID 602393; in the data active means activation above about 40%;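 further: 0% = median of the plate's neutral control wells and 100% = double that signal; a rise in the Bmi1 reporter signal indicates esBAF inhibition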
Wnt bcat act: Wnt/beta-catenin pathway activation | Wnt/beta-catenin reporter cell assay, activator, plate reader | activation, % at 9.35 µM | actives 1.2% (n = 300,000); in the data active means activation above about 30%, passing the limit was not always enough;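 further: 0% = neutral control wells and 100% = positive control wells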
NSD2 HMT inh: blocks human histone methyltransferase NSD2; NSD2 peptide methylation, AlphaScreen, 120 min; actives 0.54% (n = 310,000); O96028; AID 743445; inhibition, % at 12.5 µM; in the data active means inhibition above about 50%
Numbers without * were called inactive; ? = inconclusive; · = no result shown. This is a sample that favours compounds with a hit; in the whole collection about 3% have one here.

SMILES	XiGFP reactiv	MITF act	Casp6 inh	esBAF inh	Wnt bcat act	NSD2 HMT inh
Cc1sc(NC(=O)C2CCCCC2C(=O)O)c(C(N)=O)c1-c1ccccc1 (stereo not drawn)	·	51	·	?	·	1
CCc1ccc(OCC(=O)Nc2ccc(-c3nc4ccccc4o3)c(O)c2)cc1	·	17	·	·	·	2
Cc1ccc(NC(=O)Nc2ccc3c(c2)OCO3)c(OC(F)F)c1	0	106*	-1	49*	38*	-1
c1ccc(-c2ccc3c(n2)CCCN3Cc2ccccn2)cc1	1	·	1	·	35*	·
COc1ccc(NC(=O)N(C)C[C@@H]2Oc3ccc(NC(=O)Cc4cn(C)c5ccccc45)cc3CC(=O)N([C@@H](C)CO)C[C@@H]2C)cc1	0	·	-1	-7	·	·
Cc1cccc(C)c1-n1cccc1/C=C1\SC(=S)N(c2cccc(C(=O)O)c2)C1=O	0	4	37*	·	8	14
NC(=O)/C(=C/c1ccco1)C(N)=S	0	·	35*	·	4	1
COc1ccc(NC2=C(NCCO)C(=O)c3ccccc3C2=O)cc1	0	-5	88*	·	7	·
CC(=O)c1cccc(Nc2ccc(Br)cc2)c1	0	·	0	54*	18	·
COc1ccc2c3c(n(C)c2c1)[C@H](CO)N(C(=O)Nc1ccc(F)cc1)CC31CCN(C(=O)c2ccc3c(c2)OCO3)CC1	0	·	-2	·	·	·
COC(=O)c1ccc(CN2CC(=O)N3[C@H](CO)[C@H](c4ccc(-c5ccccc5)cc4)[C@H]3C2)cc1	0	·	·	·	·	·
CCC(=O)N1C[C@@H](C)[C@H](OC)CN(C)C(=O)c2cc(NC(=O)c3cc(C)on3)ccc2OC[C@H]1C	0	·	·	-3	·	·
CCOC(=O)c1cc(-c2ccccc2)nn1Cc1cc(CC)no1	0	73	-3	61*	15	·
CCOC(=O)c1c(C)[nH]c(C)c1C(=O)CSc1nnnn1-c1ccccc1	·	4	·	1	3	0
Nc1nc2ccc(OC(F)(F)F)cc2s1	0	41	·	43*	11	·
CC1CCc2nc3ccc(S(=O)(=O)N4CCC(C(=O)NCc5ccccc5Cl)CC4)cc3c(C(=O)O)c2C1 (stereo not drawn)	0	-10	45*	5	-3	1
COc1ccc(Br)cc1/C=C(\C(=O)O)c1ccc(S(=O)(=O)N2CCCCC2)s1	0	1	37*	-8	-2	9
C[C@@H]1CCCCO[C@H](CN(C)Cc2ccncc2)[C@@H](C)CN([C@@H](C)CO)C(=O)c2cc(NC(=O)NC3CCCCC3)ccc2O1	0	·	-5	-8	·	·
CC(C)(C)Cc1nnc(NC(=O)c2ccc3c(c2)OCO3)s1	0	68	·	46*	15	-2
Cn1cccc1C(=O)OCc1csc(-c2ccccc2)n1	·	22	·	·	71*	3
CCOc1ccc(N(CC(=O)Nc2ccc(C)cc2)S(C)(=O)=O)cc1	0	66	1	80*	17	-2
CCNC(=O)C[C@H]1CC[C@@H]2[C@H](COC[C@@H](O)CN2C(=O)Nc2c(C)noc2C)O1	0	·	-1	5	·	·
COc1cccc(N2C(=O)C(c3ccccc3)=C(c3nc4ccccc4s3)C2NC(C)=O)c1 (stereo not drawn)	·	-4	·	-4	6	0
N#Cc1cc2c(nc1SCc1ccncc1)CCC2	·	36	4	44*	19	0
Cc1ccccc1-c1ccc([C@@H]2[C@H]3CN(C(=O)c4cccnc4)CC(=O)N3[C@H]2CO)cc1	0	·	·	·	·	·
SMILES	XiGFP reactiv	MITF act	Casp6 inh	esBAF inh	Wnt bcat act	NSD2 HMT inh
Cn1c(N)c(N=Cc2ccccc2)c(=O)n(C)c1=O	0	-5	-2	-6	-2	1
O=C(N/N=C/C(Br)=C/c1ccccc1)C(O)c1ccccc1 (stereo not drawn)	3	·	2	·	11	2
COc1ccc(Cl)cc1C(=O)O/N=C(\N)c1ccncc1	0	22	-8	·	5	-5
Fc1ccc2c(Cl)c(-c3nnc(-c4cccs4)o3)sc2c1	·	·	·	-11	44*	0
COC(=O)C1CCN(C(=O)c2ccc3nc(-c4cccc(OC)c4)oc3c2)CC1	0	-1	2	·	32*	-2
CCOC(=O)Cc1csc(NC(=O)c2cccs2)n1	·	66	·	63*	·	2
C[C@H](CO)N1C[C@H](C)[C@H](CN(C)Cc2ccc(C(=O)Nc3ccccc3N)cc2)Oc2ccc(NS(=O)(=O)c3cn(C)cn3)cc2C1=O	-1	·	3	-2	·	·
CCCC#Cc1ccc2c(c1)O[C@@H](CN(C)C(=O)C1CCC1)[C@@H](C)CN([C@@H](C)CO)S2(=O)=O	-1	·	-1	-1	·	·
Clc1ccc2nc(N3CCCCC3)sc2c1	0	66	-3	·	16	-4
COc1ccc(/C=C/C(=O)NC(=S)N2CCN(c3ccccc3OC)CC2)cc1	0	·	4	77*	22	-1
Cc1ccc(NC(=O)/C=C/c2ccc([N+](=O)[O-])s2)c(C)c1	37*	-110	-2	·	-8	0
O=C(CN1C(=O)NC(c2ccccc2)(c2ccccc2)C1=O)Nc1ccc(N2CCOCC2)cc1	0	-2	1	1	-7	1
COc1ccc2nc(-c3ccc(N)cc3)[nH]c2c1	·	-30	·	-46	69*	-2
Cc1ccc(-c2nc(C#N)c(NCc3ccco3)o2)cc1	·	·	·	73*	·	0
CC(C)c1ccc(CNc2ccc(N3CCOCC3)cc2)cc1	·	-7	·	6	-4	22
O=C(Nc1nc2c(F)cc(F)cc2s1)c1ccc([N+](=O)[O-])o1	0	·	3	57*	3	·
Cn1nnc(NC(=O)c2ccc(C(C)(C)C)cc2)n1	·	·	·	46*	·	·
CCOC(=O)c1ccc(NCc2nc3ccccc3[nH]2)cc1	0	57	0	50*	?	·
CCc1ccc(S(=O)(=O)/N=C2\C=C(Nc3ccc(O)cc3)C(=O)c3ccccc32)cc1	·	-99	·	-71	·	29
Oc1ccc(-c2csc(Nc3ccc4c(c3)OCO4)n2)c(O)c1	0	54	·	-3	46*	·
COC(=O)C[C@H]1C[C@H]2c3cc(NC(=O)Nc4ccc(OC)cc4)ccc3O[C@H]2[C@H](CO)O1	0	·	·	5	·	·
CCOC(=O)CN(C(=O)COc1nc(-c2ccccc2)cc(C)c1C#N)c1ccc(C)cc1	0	-9	0	·	0	-2
Cc1cc2c(C)nc(-c3ccccc3)nc2o1	·	77	·	·	49*	-24
O=C(Nc1ccc(N2CCCC2)cc1)c1cccc(F)c1	·	73	·	3	22	-1
CCOc1ccc(Nc2cc(C)c3ccccc3n2)cc1	0	?	1	46*	13	8
CCC(=O)N1CCC2(CC1)CN(Cc1ccc3c(c1)OCO3)[C@@H](CO)c1c2c2ccc(OC)cc2n1C	0	·	·	·	·	·
O=C(C[C@H]1C[C@@H]2c3cc(NS(=O)(=O)c4ccc(F)cc4)ccc3O[C@@H]2[C@H](CO)O1)N1CCCCC1	0	·	1	-3	·	·
Cc1ccccc1-c1ccc(C(=O)Nc2cccc(F)c2)o1	0	53	0	45*	27	·
C[C@@H]1CN([C@@H](C)CO)S(=O)(=O)c2ccc(-c3cccc(C#N)c3)cc2O[C@H]1CN(C)C(=O)Nc1cc(F)ccc1F	0	·	5	-8	·	·
Cc1ncsc1C(=O)Nc1nc2c(s1)CC(C)CC2 (stereo not drawn)	·	54	·	11	32*	0

Assay outcomes: PubChem BioAssay, Broad Institute
